{"data": "Results of several laboratories", "target": "D(1A) dopamine receptor (DRD1, Homo sapiens, UniProt P21728)", "note": "Compare with care: the assays were run in different laboratories."}
{"Structure (SMILES)": "CCCOc1cc2c(cc1O)[C@@H]1Cc3c(Br)cc(O)c(OCC(F)F)c3CN1CC2", "assay": "cAMP, antagonist, TR-FRET", "endpoint": "IC50", "value": "1450 nM"}
{"Structure (SMILES)": "O=C1c2ccccc2CCN1CCCCN1CCN(c2ccccn2)CC1", "assay": "cell-free assay, radioligand", "endpoint": "Ki", "value": "1660 nM"}
{"Structure (SMILES)": "CN(CCCCNC(=O)c1cc2ccccc2[nH]1)[C@@H]1Cc2cccc3[nH]c(=O)n(c23)C1", "assay": "ligand displacement, radioligand", "endpoint": "Ki", "value": "> 7900 nM"}
{"Structure (SMILES)": "COc1ccc2c(c1)C(=O)N(CCCN1CCN(c3ccccc3OC)CC1)C2", "assay": "cell-free assay, radioligand", "endpoint": "Ki", "value": "6220 nM"}
{"Structure (SMILES)": "CCCCOc1c(O)cc(Br)c2c1CN1CCc3cc(OCC(F)F)c(O)cc3[C@@H]1C2", "assay": "cAMP, antagonist, TR-FRET", "endpoint": "IC50", "value": "318 nM"}
{"Structure (SMILES)": "C[C@@H]1Cc2ccccc2N1C(=O)NCCCCN(C)[C@@H]1Cc2cccc3[nH]c(=O)n(c23)C1", "assay": "ligand displacement, radioligand", "endpoint": "Ki", "value": "> 10000 nM"}
{"Structure (SMILES)": "CCCOc1cc2c(cc1O)[C@@H]1Cc3c(Br)cc(O)c(OCC(F)(F)F)c3CN1CC2", "assay": "cAMP, antagonist, TR-FRET", "endpoint": "IC50", "value": "248 nM"}
{"Structure (SMILES)": "CCOCc1nc(O)c(-c2nnc(Cc3ccc(Cl)cn3)o2)c(O)c1-c1c(OC)cccc1OC", "assay": "ligand displacement, radioligand", "endpoint": "IC50", "value": "> 30000 nM"}
{"Structure (SMILES)": "O=C1c2ccccc2CCN1CCCCN1CCN(c2cccc(Cl)c2Cl)CC1", "assay": "cell-free assay, radioligand", "endpoint": "Ki", "value": "511 nM"}
{"Structure (SMILES)": "CCCCN1CCC(COC(=O)c2ccc(N)c(OCF)c2)CC1", "assay": "cell-free assay, radioligand", "endpoint": "Ki", "value": "> 10000 nM"}
